Assay results pooled from the literature.
Lines come from different studies, so protocols differ.
Target: 5'-AMP-activated protein kinase catalytic subunit alpha-2 (PRKAA2, Homo sapiens, UniProt P54646)

Cc1ccc(C(=O)NCc2ccsc2)cc1C#Cc1cn(C(C)C)c2ncnc(N)c12  activity vs control (enzyme activity; inhibitor; 1 µM): 80%
COc1cccc2c(NCc3ccccc3)nc(-n3c(N)nc4ccccc43)nc12  inhibition (target engagement in cells; inhibitor; chemoproteomics; 20 mM): 11.9%
Cc1ccc(C(=O)Nc2ccc(CN3CCN(C)CC3)c(C(F)(F)F)c2)cc1C#Cc1cnc2cccnn12  remaining activity (enzyme activity; 23.5 nM): 99%
CN1CC(Oc2cnc(C#N)cc2-c2ccn3nc(NC(=O)C4CC4)cc3c2)C1  inhibition (enzyme activity; inhibitor; 1 µM): 3%
CCCOc1ccc(OC)c(F)c1C(=O)c1ccc(C(=O)N[C@@H]2CNC[C@H]2NC(=O)c2ccc3[nH]ncc3c2)cc1  remaining activity (enzyme activity; inhibitor; 0.75 µM): 6%
CCCCN(CCCC)C(=O)CN1C[C@H](c2cc(OC)c3c(c2)OCO3)[C@@H](C(=O)O)[C@@H]1CC(C)(C)CCC  remaining binding (cell-free assay; competition with immobilised ligand; 1 µM): 100%
CCCS(=O)(=O)Nc1ccc(F)c(C(=O)c2c[nH]c3ncc(-c4ccc(Cl)cc4)cc23)c1F  inhibition (enzyme activity; inhibitor; 1 µM): < 20%
COc1cc(-c2cc(-c3ccc(N4CCNCC4)cc3)cnc2C)cc(OC)c1OC  inhibition (enzyme activity; inhibitor; 0.1 µM): 1%
C=CC(=O)Nc1cc(Nc2nccc(Nc3cc(Cl)c(F)cc3C(C)(C)O)n2)c(OC)cc1N1CC[C@@H](N(C)C)C1  inhibition (enzyme activity; inhibitor; 1 µM): 12%
CC1=C(C#N)C(c2ccc3c(c2)c(NC(=O)c2ccccc2C)nn3C)C(C#N)=C(C)N1  remaining binding (cell-free assay; competition with immobilised ligand; 1 µM): 99%
CCN(CC)c1ccc(C2=NNC(=O)CC2C)cc1[N+](=O)[O-] (stereo not shown)  remaining activity (enzyme activity; inhibitor; 10 µM): 108%
CC(=O)N1CCC(c2ccc(C(=O)NC3=NCCN3)cc2C(F)(F)F)CC1  remaining binding (cell-free assay; competition with immobilised ligand; 1 µM): 100%
Nc1ncnc2occ(-c3ccc(NC(=O)Nc4cc(C(F)(F)F)ccc4F)cc3)c12  remaining signal (cell-free assay; 20 µM): 7.6%
